Key:
[1] = molecular target: Rhodesain (Trypanosoma brucei rhodesiense) (UniProt Q95PM0); experiment: Inhibition of recombinant Trypanosoma brucei rhodesain expressed in Pichia pastoris at 10 uM using Z-FR-AMC as substrate preincubated for 10 mins followed by substrate addition and measured at 12 sec interval for 5 mins by fluorimetric analysis relative to control; conditions: time 15.0 min
How it was run: (§1)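 Recombinant rhodesain or cruzain (1 nM) in 0.1 M sodium acetate pH 5.5, 0.01% Triton X-100, 1 mM β-mercaptoethanol. Compound at a single concentration, either without or after 10 min enzyme pre-incubation. Z-FR-AMC 2.5 µM, read at 340/440 nm every 12 s for 5 min. Inhibition is relative to DMSO, with E-64 as positive control. Done in duplicate (primary screen) or triplicate.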

[2] = molecular target: Cruzipain (Trypanosoma cruzi) (UniProt P25779); experiment: Inhibition of recombinant Trypanosoma cruzi cruzain at 100 uM preincubated for 10 mins in presence of 0.1% Triton X-100 relative to control
How it was run: (§2)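 To test detergent sensitivity, cruzain was pre-incubated 10 min at room temperature with compound with no Triton X-100, 0.01% or 0.1% Triton X-100. Cleavage of Z-FR-AMC was then followed at pH 5.5 in acetate buffer. Percent inhibition was compared across detergent levels.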

[3] = molecular target: Rhodesain (Trypanosoma brucei rhodesiense) (UniProt Q95PM0); experiment: Inhibition of recombinant Trypanosoma brucei rhodesain expressed in Pichia pastoris at 300 uM using Z-FR-AMC as substrate preincubated for 10 mins followed by substrate addition and measured at 12 sec interval for 5 mins by fluorimetric analysis relative to control; conditions: time 15.0 min
How it was run: (§3)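 Run with no pre-incubation or with 10 min enzyme-compound pre-incubation. Fluorescence read at 340/440 nm. Concentration was set by solubility under assay conditions. Inhibition is against DMSO, with E-64 as positive control; triplicate.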

[4] = molecular target: Cruzipain (Trypanosoma cruzi, UniProt P25779); experiment: Inhibition of recombinant Trypanosoma cruzi cruzain using Z-FR-AMC as substrate and measured at 12 sec interval for 5 mins without preincubation by fluorimetric analysis
How it was run: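 Cruzain (recombinant, 1 nM) in 0.1 M sodium acetate pH 5.5 with 0.01% Triton X-100 and 1 mM β-mercaptoethanol; Z-FR-AMC 2.5 µM, read at 340/440 nm every 12 s for 5 min, with or without 10 min enzyme–compound pre-incubation. […] For mechanism and Ki, 0.3–20.0 µM substrate and five inhibitor levels were used, with Lineweaver-Burk plots.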

[5] = molecular target: Cruzipain (Trypanosoma cruzi) (UniProt P25779); experiment: Inhibition of recombinant Trypanosoma cruzi cruzain at 100 uM preincubated with BSA for 5 mins followed by incubation with enzyme for 5 mins followed by substrate addition relative to control; conditions: time 10.0 min
How it was run: (§4)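 For BSA sensitivity, compound was held 5 min with BSA (2 mg/mL in 0.001% Triton X-100), then 5 min with 1 nM cruzain, before substrate was added and activity monitored. Parallel runs omitted BSA under otherwise identical conditions.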

[6] = molecular target: Cruzipain (Trypanosoma cruzi) (UniProt P25779); experiment: Inhibition of recombinant Trypanosoma cruzi cruzain at 300 uM using Z-FR-AMC as substrate preincubated for 10 mins followed by substrate addition and measured at 12 sec interval for 5 mins by fluorimetric analysis relative to control; conditions: time 15.0 min; how it was run: as §1
[7] = molecular target: Rhodesain (Trypanosoma brucei rhodesiense) (UniProt Q95PM0); experiment: Inhibition of recombinant Trypanosoma brucei rhodesain expressed in Pichia pastoris at 5 uM using Z-FR-AMC as substrate preincubated for 10 mins followed by substrate addition and measured at 12 sec interval for 5 mins by fluorimetric analysis relative to control; conditions: time 15.0 min
How it was run: as §1, with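 “pre-incubation.” for “pre-incubation. Z-FR-AMC 2.5 µM, read at 340/440 nm every 12 s for 5 min.”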

[8] = molecular target: Cruzipain (Trypanosoma cruzi) (UniProt P25779); experiment: Inhibition of recombinant Trypanosoma cruzi cruzain at 5 uM using Z-FR-AMC as substrate preincubated for 10 mins followed by substrate addition and measured at 12 sec interval for 5 mins by fluorimetric analysis relative to control; conditions: time 15.0 min
How it was run: as §1, with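 “pre-incubation.” for “pre-incubation. Z-FR-AMC 2.5 µM, read at 340/440 nm every 12 s for 5 min.”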

[9] = molecular target: Cruzipain (Trypanosoma cruzi) (UniProt P25779); experiment: Inhibition of recombinant Trypanosoma cruzi cruzain at 300 uM using Z-FR-AMC as substrate and measured at 12 sec interval for 5 mins without preincubation by fluorimetric analysis relative to control; how it was run: as §1
[10] = molecular target: Cruzipain (Trypanosoma cruzi) (UniProt P25779); experiment: Inhibition of recombinant Trypanosoma cruzi cruzain at 100 uM preincubated for 10 mins in absence of Triton X-100 relative to control; how it was run: as §2
[11] = molecular target: T1, cathepsin S (Homo sapiens, UniProt P25774); experiment: Inhibition of recombinant human cathepsin S expressed in Escherichia coli at 100 uM using Z-VVR-AMC as substrate preincubated for 10 mins followed by substrate addition and measured after 15 mins by microplate reader based assay relative to control; conditions: probe Z-VVR-AMC, in the assay text read “preincubated for 5 mins” for “preincubated for 10 mins”, time 20 min
How it was run: (§5)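 Run with or without 5 min compound–enzyme pre-incubation. AMC fluorescence at 380/460 nm over 15 min. Inhibition relative to DMSO (2% final); E64 1 µM as positive control. Two independent experiments, each in triplicate.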

[12] = molecular target: Cruzipain (Trypanosoma cruzi) (UniProt P25779); experiment: Inhibition of recombinant Trypanosoma cruzi cruzain at 100 uM preincubated for 10 mins in presence of 0.01% Triton X-100 relative to control; how it was run: as §2
[13] = molecular target: Cruzipain (Trypanosoma cruzi) (UniProt P25779); experiment: Inhibition of recombinant Trypanosoma cruzi cruzain at 100 uM preincubated with enzyme for 5 mins followed by substrate addition in absence of BSA relative to control; how it was run: as §4
[14] = molecular target: T2, cathepsin B (Rattus norvegicus, UniProt P00787); experiment: Inhibition of rat cathepsin B at 100 uM using Z-FR-AMC as substrate measured after 15 mins without preincubation by microplate reader based assay relative to control; conditions: probe Z-FR-AMC
How it was run: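 Rat cathepsin B (20 nM) at 25°C in 100 mM sodium phosphate, 100 mM NaCl, 1 mM EDTA, 1 mM DTT, 0.01% CHAPS. Compound pre-incubated 0 or 5 min with enzyme; Z-FR-AMC 50 µM, ex 380/em 440 nm, monitored 15 min. Inhibition is versus 2% DMSO, with 1 µM E64 control. Two independent experiments in triplicate.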

[15] = tested on: Trypanosoma brucei rhodesiense; experiment: Trypanocidal activity against Trypanosoma brucei rhodesiense STI B900 assessed as reduction in parasite viability; format: functional, organism-based
[16] = molecular target: T1, cathepsin S; experiment: Inhibition of recombinant human cathepsin S expressed in Escherichia coli at 100 uM using Z-VVR-AMC as substrate and measured after 15 mins without preincubation by microplate reader based assay relative to control; conditions: probe Z-VVR-AMC; how it was run: as §5
[17] = molecular target: Rhodesain (Trypanosoma brucei rhodesiense) (UniProt Q95PM0); experiment: Inhibition of recombinant Trypanosoma brucei rhodesain expressed in Pichia pastoris at 300 uM using Z-FR-AMC as substrate and measured at 12 sec interval for 5 mins without preincubation by fluorimetric analysis relative to control; how it was run: as §3
[18] = molecular target: T2, cathepsin B; experiment: Inhibition of rat cathepsin B at 100 uM using Z-FR-AMC as substrate preincubated for 5 mins followed by substrate addition and measured after 15 mins by microplate reader based assay relative to control; conditions: probe Z-FR-AMC
[19] = molecular target: Cruzipain (Trypanosoma cruzi) (UniProt P25779); experiment: Inhibition of recombinant Trypanosoma cruzi cruzain at 10 uM using Z-FR-AMC as substrate preincubated for 10 mins followed by substrate addition and measured at 12 sec interval for 5 mins by fluorimetric analysis relative to control; conditions: time 15.0 min; how it was run: as §1
[20] = molecular target: Rhodesain (Trypanosoma brucei rhodesiense) (UniProt Q95PM0); experiment: Inhibition of recombinant Trypanosoma brucei rhodesain expressed in Pichia pastoris at 10 uM using Z-FR-AMC as substrate and measured at 12 sec interval for 5 mins without preincubation by fluorimetric analysis relative to control; how it was run: as §1

T1 sequence (P25774 whole entry): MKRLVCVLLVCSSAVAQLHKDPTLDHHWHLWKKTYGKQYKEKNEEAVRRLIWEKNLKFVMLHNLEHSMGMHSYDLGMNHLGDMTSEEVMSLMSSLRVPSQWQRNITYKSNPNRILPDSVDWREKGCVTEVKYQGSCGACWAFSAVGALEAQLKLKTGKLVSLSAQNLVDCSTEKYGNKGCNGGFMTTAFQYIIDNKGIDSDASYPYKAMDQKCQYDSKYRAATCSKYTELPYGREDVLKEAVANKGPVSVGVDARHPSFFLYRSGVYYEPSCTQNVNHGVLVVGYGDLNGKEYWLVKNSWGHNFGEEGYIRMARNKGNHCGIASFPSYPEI
T2 sequence (P00787 whole entry): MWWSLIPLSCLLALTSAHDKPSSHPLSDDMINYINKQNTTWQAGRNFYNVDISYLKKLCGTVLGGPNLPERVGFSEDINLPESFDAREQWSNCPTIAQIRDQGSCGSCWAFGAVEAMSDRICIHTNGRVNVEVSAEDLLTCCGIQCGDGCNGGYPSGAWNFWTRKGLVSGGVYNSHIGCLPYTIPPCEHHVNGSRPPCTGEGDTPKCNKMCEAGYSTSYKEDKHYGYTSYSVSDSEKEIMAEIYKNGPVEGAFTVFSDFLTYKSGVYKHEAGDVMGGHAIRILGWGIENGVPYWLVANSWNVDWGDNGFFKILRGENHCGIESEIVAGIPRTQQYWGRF
Rhodesain (Trypanosoma brucei rhodesiense), sequence (Q95PM0 1-450): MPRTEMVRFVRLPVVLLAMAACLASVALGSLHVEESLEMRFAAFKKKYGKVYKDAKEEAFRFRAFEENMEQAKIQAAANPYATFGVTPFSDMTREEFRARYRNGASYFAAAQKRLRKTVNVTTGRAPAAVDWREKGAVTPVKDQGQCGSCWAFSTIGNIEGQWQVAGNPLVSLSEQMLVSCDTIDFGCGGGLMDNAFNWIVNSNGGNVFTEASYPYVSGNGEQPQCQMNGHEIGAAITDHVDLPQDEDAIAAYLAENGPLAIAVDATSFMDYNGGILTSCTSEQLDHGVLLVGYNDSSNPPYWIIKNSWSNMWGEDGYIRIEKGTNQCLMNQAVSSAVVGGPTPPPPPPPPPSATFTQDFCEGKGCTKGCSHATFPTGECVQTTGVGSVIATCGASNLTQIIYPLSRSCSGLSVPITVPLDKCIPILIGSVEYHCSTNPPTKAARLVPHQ
Cruzipain (Trypanosoma cruzi), sequence (P25779 123-467 limits assumed): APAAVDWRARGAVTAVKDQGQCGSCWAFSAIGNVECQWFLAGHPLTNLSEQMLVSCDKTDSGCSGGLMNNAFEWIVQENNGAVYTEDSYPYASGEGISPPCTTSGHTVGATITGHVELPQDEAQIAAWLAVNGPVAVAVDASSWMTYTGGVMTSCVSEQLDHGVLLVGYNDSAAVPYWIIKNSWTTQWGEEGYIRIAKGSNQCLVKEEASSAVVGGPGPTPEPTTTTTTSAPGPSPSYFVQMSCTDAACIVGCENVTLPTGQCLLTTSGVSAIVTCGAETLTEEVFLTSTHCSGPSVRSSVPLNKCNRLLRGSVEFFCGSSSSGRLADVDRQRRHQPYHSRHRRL
Cruzipain, sequence (P25779 whole entry): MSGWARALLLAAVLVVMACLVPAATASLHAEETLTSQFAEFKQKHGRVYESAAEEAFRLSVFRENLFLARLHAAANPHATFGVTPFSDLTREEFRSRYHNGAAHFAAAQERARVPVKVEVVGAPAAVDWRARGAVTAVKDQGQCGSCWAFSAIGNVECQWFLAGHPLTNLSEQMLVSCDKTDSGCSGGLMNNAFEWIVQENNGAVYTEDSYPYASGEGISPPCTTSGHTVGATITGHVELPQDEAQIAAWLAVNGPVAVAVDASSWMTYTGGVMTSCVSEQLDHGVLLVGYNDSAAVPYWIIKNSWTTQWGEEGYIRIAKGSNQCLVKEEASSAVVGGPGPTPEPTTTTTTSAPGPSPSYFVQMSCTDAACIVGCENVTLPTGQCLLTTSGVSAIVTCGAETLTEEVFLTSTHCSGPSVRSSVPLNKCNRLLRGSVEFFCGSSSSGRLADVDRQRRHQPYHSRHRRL

Row | SMILES | inhibition [1] | inhibition [2] | inhibition [3] | IC50 [4] | inhibition [5] | inhibition [6] | inhibition [7] | inhibition [8] | inhibition [9] | inhibition [10] | inhibition at 0.25 h, 100 µM [11] | inhibition [12] | inhibition [13] | inhibition at 0.25 h, 100 µM [14] | IC50 [15] | inhibition at 0.25 h, 100 µM [16] | inhibition [17] | inhibition at 0.25 h, 100 µM [18] | inhibition [19] | inhibition [20]
1 | Cl.Cl.Clc1cc(Br)ccc1-c1ccc(CNCC2CCNCC2)o1 | 2% | 76.7% | 75% | 26 µM | 90.1% | 84% | 49.6% | 56.7% | 78% | 96.8% | 29.8% | 67.1% | 86.2% | 1.3% | 0.1 µM | 27.1% | 96% | 3.2% | 15% | 10%
2 | Cn1c(=O)n(C)c2cc(CNCCNc3ccnc4cc(Cl)ccc34)ccc21 | 12% | 56.4% | 71% | 145 µM | 87.8% | 80% | 81.4% | 79.7% | 75% | 64.5% | 8.4% | 74.8% | 62.1% | 9.9% | 0.4 µM | 4.7% | 67% | 11.7% | 18% | 10%
